These results are taken from the array DNA melting data of Ke et al. (doi:10.1101/2024.01.08.574731).

A short description of series [1]: folding enthalpy; higher = less favourable; fluorescence melt of hairpins on a sequencing array, two-state fit. Particulars: sodium 0.088 M. An outline of the steps: (§1)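 To match UV melts, fitted temperatures were raised by 9.35 °C. These fits were bootstrapped two-state models that gave melting temperature and folding enthalpy, combined by inverse variance over four replicates. The input was normalised Cy3 fluorescence of library hairpins with annealed Cy3 and quencher oligos on a sequenced MiSeq flow cell, imaged in 50 mM Na-HEPES pH 8.0, 25 mM NaCl in 2.5 °C steps up to 60 °C.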

Series [2] in a line: melting temperature; fluorescence melt of hairpins on a sequencing array, two-state fit, raised by 9.35 °C to match UV melts. The note with it: sodium 0.088 M. An outline of the steps: as §1

In the case of GATCCTGGTAAGGATC ((((((....)))))), in series [1], the folding enthalpy was -41.8 kcal/mol. In addition, the Tm in series [2] stood at 65.8 °C.
For GATCCTGGTTAGGATC ((((((....)))))), in that order: -38 kcal/mol and 51.9 °C.
For GATCCTTAACAGGATC ((((((....)))))), in that order: -36.3 kcal/mol and 49 °C.
In the same order, the values of GATCCTTACGAGGATC ((((((....)))))) are -39.9 kcal/mol and 53.2 °C.
As to GATCCTTACTAGGATC ((((((....)))))), the folding enthalpy in series [1] was -36.5 kcal/mol. In addition, the Tm in series [2] worked out at 52.4 °C.
In the same order, the values of GATCCTTAGCAGGATC ((((((....)))))) are -38 kcal/mol and 48.8 °C.
For GATCCTTCCGAGGATC ((((((....)))))), in that order: -43.5 kcal/mol and 53.1 °C.
In the same order, the values of GATCCTTGAAGGATC ((((((...)))))) are -38.8 kcal/mol and 51.2 °C.
In the case of GATCCTTGACAGGATC ((((((....)))))), the folding enthalpy in series [1] was -28.2 kcal/mol. Also, the Tm in series [2] turned out to be 49.7 °C.
For GATCCTTGAGAGGATC ((((((....)))))), in that order: -42.5 kcal/mol and 53.6 °C.
Consider GATCCTTGGGAGGATC ((((((....)))))), for which the folding enthalpy in series [1] is -43.2 kcal/mol. Further, in series [2], the Tm is 53.2 °C.
For GATCCTTGTCAGGATC ((((((....)))))), in that order: -37.6 kcal/mol and 50.1 °C.
For GATCCTTGTTAGGATC ((((((....)))))), in that order: -34.8 kcal/mol and 52.8 °C.
In the same order, the values of GATCCTTTCTAGGATC ((((((....)))))) are -40.5 kcal/mol and 53.7 °C.
Turning to GATCCTTTGAGGATC ((((((...)))))), the folding enthalpy in series [1] was -33.6 kcal/mol. Further, the Tm in series [2] came out at 54.2 °C.
In the same order, the values of GATCCTTTTAGGATC ((((((...)))))) are -28.8 kcal/mol and 58.9 °C.
For GATCGAAACATCGATC ((((((....)))))), the folding enthalpy in series [1] was -39.9 kcal/mol. Also, in series [2], the Tm was determined as 50 °C.
For GATCGAAAGATCGATC ((((((....)))))), in that order: -19.9 kcal/mol and 50.2 °C.
Turning to GATCGAAAGTTCGATC ((((((....)))))), in series [1], the folding enthalpy was -36.2 kcal/mol. Moreover, the Tm in series [2] amounted to 50.4 °C.
For GATCGAACACTCGATC ((((((....)))))), in that order: -31 kcal/mol and 48.9 °C.
Turning to GATCGAACATTCGATC ((((((....)))))), the folding enthalpy in series [1] was -38.5 kcal/mol. The Tm in series [2] turned out to be 50.7 °C.
In the same order, the values of GATCGAACCCTCGATC ((((((....)))))) are -39.5 kcal/mol and 50.2 °C.
In the same order, the values of GATCGAACCTTCGATC ((((((....)))))) are -40.7 kcal/mol and 53.5 °C.
For GATCGAACGCTCGATC ((((((....)))))), in that order: -40.4 kcal/mol and 50.7 °C.
GATCGAACTGTCGATC ((((((....)))))): the folding enthalpy in series [1] is -31.1 kcal/mol. Further, the Tm in series [2] turned out to be 49.2 °C.
In the same order, the values of GATCGAAGGGTCGATC ((((((....)))))) are -31.6 kcal/mol and 50.6 °C.
In the same order, the values of GATCGAATAATCGATC ((((((....)))))) are -30.8 kcal/mol and 47.6 °C.
For GATCGAATACTCGATC ((((((....)))))), in that order: -37.5 kcal/mol and 49.9 °C.
For the sequence GATCGAATCATCGATC ((((((....)))))), the folding enthalpy in series [1] is -35.7 kcal/mol. The Tm in series [2] is 51.9 °C.
In the same order, the values of GATCGAATGATCGATC ((((((....)))))) are -19.6 kcal/mol and 51.7 °C.
Regarding GATCGAATGCTCGATC ((((((....)))))), the folding enthalpy in series [1] was -49.6 kcal/mol. Besides, the Tm in series [2] was 49.9 °C.
For GATCGAATGTTCGATC ((((((....)))))), in that order: -42.5 kcal/mol and 52.5 °C.
In the same order, the values of GATCGACAAATCGATC ((((((....)))))) are -31.2 kcal/mol and 48.1 °C.
In the same order, the values of GATCGACAGGTCGATC ((((((....)))))) are -39.1 kcal/mol and 60.3 °C.
On to GATCGACATTCGATC ((((((...)))))), for which the folding enthalpy in series [1] is -36.1 kcal/mol. For the same sequence, the Tm in series [2] amounted to 49.9 °C.
For GATCGACATTTCGATC ((((((....)))))), in that order: -38.6 kcal/mol and 50.8 °C.
For GATCGACCCATCGATC ((((((....)))))), in that order: -44.4 kcal/mol and 51.5 °C.
For GATCGACCTGTCGATC ((((((....)))))), in that order: -40.3 kcal/mol and 65 °C.
